# High-throughput results (PubChem BioAssay)
# FXIIa inh = human FXIIa protease inhibitors, primary screen, biochemical, 1536-well; 0.3% of 220,000 active; purified FXIIa, Boc-QGR-AMC fluorogenic substrate, 2 h; Coagulation factor XII (Homo sapiens), P00748; inhibition, % at 5 µM; in the data active = inhibition above about 40%;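 also: 0% = enzyme with no compound and 100% = blank without enzyme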
# Thrombin inh = human alpha-thrombin inhibitors, primary screen, counter-screen for coagulation protease inhibitor project, biochemical, 1536-well, fluorogenic AMC substrate. Prothrombin (Homo sapiens), P00734. Boc-VPR-AMC fluorogenic substrate cleavage. inhibition, % at 5 µM. 0.26% of 220,000 active. AID 1046, 2008;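 active = inhibition at or above 40%; inactive = inhibition below 40%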;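 also: 0% = enzyme with no compound and 100% = wells without enzyme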
#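 Test system: human alpha-thrombin; medium: pH 7.5 Tris-saline with Tween 20; times: reaction at room temperature; signal: AMC fluorescence at 355 nm excitation and 460 nm emission; also added: Boc-VPR-AMC substrate, 15 µM final; dosing: one concentration per compound, 5 µM, with 0.2% DMSO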
# hK5 inh = human KLK5 protease inhibitors, primary screen, biochemical, 1536-well; Kallikrein-5 (Homo sapiens), Q9Y337; recombinant hK5, fluorogenic AMC substrate cleavage; inhibition, % at 5 µM; 0.59% of 210,000 active;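 active = inhibition of 40% or more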;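 also: 0% = enzyme controls without compound and 100% = no-enzyme blanks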
# FXIa inh = human FXIa protease inhibitors, primary screen, biochemical, 1536-well; Coagulation factor XI (Homo sapiens), P03951; purified FXIa, Boc-Glu-Ala-Arg-AMC fluorogenic substrate; inhibition, % at 5 µM; 0.14% of 220,000 active; AID 798, 2007;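 active = inhibition of at least 40%; inactive = inhibition below 40%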;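 also: fluorescence of freed AMC excited at 355 nm; 0% = enzyme without compound and 100% = no enzyme blank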
# Target sequence (P03951 19-387 limits assumed): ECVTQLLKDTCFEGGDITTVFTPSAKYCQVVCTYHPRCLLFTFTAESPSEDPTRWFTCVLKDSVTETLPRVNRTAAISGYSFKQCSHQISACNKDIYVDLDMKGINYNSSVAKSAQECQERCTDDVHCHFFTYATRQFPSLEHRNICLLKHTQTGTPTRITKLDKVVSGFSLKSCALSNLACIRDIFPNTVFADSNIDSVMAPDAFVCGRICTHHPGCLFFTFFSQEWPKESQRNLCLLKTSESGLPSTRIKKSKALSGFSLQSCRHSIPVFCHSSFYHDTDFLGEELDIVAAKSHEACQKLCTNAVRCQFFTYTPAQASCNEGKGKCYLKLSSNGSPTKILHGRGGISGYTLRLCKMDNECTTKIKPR
# Target sequence (P03951 388-625 limits assumed): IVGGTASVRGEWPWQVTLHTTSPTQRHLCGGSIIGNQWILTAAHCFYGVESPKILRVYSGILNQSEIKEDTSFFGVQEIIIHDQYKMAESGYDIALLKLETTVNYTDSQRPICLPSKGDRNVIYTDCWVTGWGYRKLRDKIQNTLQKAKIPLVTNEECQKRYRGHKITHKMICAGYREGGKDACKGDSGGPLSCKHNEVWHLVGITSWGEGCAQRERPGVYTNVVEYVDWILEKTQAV
# Furin inh = human furin inhibitors, primary screen, biochemical, fluorescence intensity | inhibition, % at 20 µM or 30 µM | purified furin, fluorogenic substrate cleavage | P09958 | 0.061% of 220,000 active | AID 463115, 2010; in the data active = inhibition above about 25%
# * marks the source's active call; other numbers are inactive results; · = no result shown. Hits are enriched below; roughly 1.1% of the tested compounds scored in any of these assays.
SMILES,FXIIa inh,Thrombin inh,hK5 inh,FXIa inh,Furin inh
COc1ccc(NC(=O)NC(C)C2CC3CCC2C3)cc1 (stereo not given),6,-2,·,0,-21
O=C(CN(Cc1ccccc1F)C(=O)Cn1nnc(-c2cccs2)n1)NCC1CCCO1 (stereo not given),0,19,53*,-3,-29
Cc1ccc(/C=N/n2cnnc2)s1,16,18,53*,9,-3
CCOc1ccc(N(CC(=O)Nc2ccc3c(c2)OCCO3)S(=O)(=O)c2c(C)noc2C)cc1,41*,21,30,19,-33
C=CCc1cccc(/C=N/NC(=O)CCCNc2ccc(C)cc2)c1O,5,20,47*,8,-13
Cc1ccc2c(c1C)NC(C)CC2C (stereo not given),-1,-4,5,-6,26*
CCC(=O)Nc1cc2c(cc1C(=O)c1ccccc1)OCCO2,2,-6,-5,-4,-16
Cc1noc(C)c1CSc1nc2ccccc2c(=O)n1-c1ccc(F)cc1F,43*,0,-3,26,-22
CC(C)c1ccc(-c2c(C#N)c(N)nc(SCC(=O)N3CCCCC3)c2C#N)cc1,1,-3,-2,-7,-21
CCOc1cc2c(C#N)c(N3CCOCC3)nc(N)c2c(N)n1,0,2,110*,-3,·
CCc1cc(C(=O)N=Nc2c(O)[nH]c3c(Br)cc(Br)cc23)c2ccccc2n1,-2,-5,-22,-2,-18
CCc1ccc(C2c3[nH]c4ccccc4c3CCN2C(=O)c2cc[n+]([O-])cc2)cc1 (stereo not given),30,36,50*,16,-3
CCOc1ccc(-c2nnc3sc(-c4c(OC)cccc4OC)nn23)cc1,·,·,·,·,10
CCCC(=O)n1nc(-c2ccc(C)cc2)nc1NCc1ccco1,3,58*,·,-2,-8
N#CCC(=O)Nc1ccc(C(=O)NCc2ccccn2)cc1,7,-10,-3,-6,0
COCCNC(=S)NN=C1CCCCCC1,54*,47*,41*,34,-7
O=C(/C=C/c1ccco1)Nc1cccc(S(=O)(=O)N2CCOCC2)c1,1,-10,-6,-5,-1
CCCC(C)NC1=NCCCCC1 (stereo not given),15,16,56*,10,-19
COc1ccc(-n2c(SC(CN3CCCCC3)CN3CCCC3=O)nc3ccccc3c2=O)cc1 (stereo not given),15,4,-20,-4,-20
CCOc1ccc(NC(=O)CCN2CCN(S(=O)(=O)c3ccc(OC)cc3)CC2)cc1,-4,-1,-7,-18,-28
O=C(CC12CC3CC(CC(C3)C1)C2)NC(=S)Nc1ccc(CN2CCOCC2)cc1,7,-3,0,1,-22
CCn1cc(C(=O)NCc2ccc3c(c2)OCO3)c(=O)c2cc(S(=O)(=O)N(C)C)ccc21,12,55*,-10,5,-12
Cc1ccc(OCC(=O)NC(=S)Nc2ccc(Br)cn2)cc1C,8,-6,3,0,-20
O=C(NC1(C(F)(F)F)NC(=O)N(c2ccc(F)cc2)C1=O)c1cccs1 (stereo not given),4,-6,-5,3,-39
O=C(COc1ccc(S(=O)(=O)N2CCc3ccccc32)cc1Cl)NCc1ccccn1,9,2,-12,-2,-18
SMILES,FXIIa inh,Thrombin inh,hK5 inh,FXIa inh,Furin inh
Cc1ccn(CC(=O)O)c(=O)c1,58*,-6,-2,28,-37
CC(=O)OC(C(=O)Nc1ccccc1C)C(OC(C)=O)C(OC(C)=O)C(OC(C)=O)C(=O)Nc1ccccc1C (stereo not given),·,·,·,·,-5
COc1ccc(S(=O)(=O)n2nc(OC(=O)c3cccs3)cc2N)cc1,19,18,78*,38,-8
Cc1ccc(NC(=O)COc2ncnc3cc([N+](=O)[O-])ccc23)cc1S(=O)(=O)N1CCOCC1,4,2,-2,-3,-2
CC(C)(C)c1ccc(C(=O)Cn2nc(C(=O)O)c3ccccc3c2=O)cc1,12,29,44*,30,-11
C=CCNc1nc(NC(C)(C)CO)nc(OC)n1,30,0,-9,46*,-20
Cc1ccc(C)c(SCC(=O)OCC(=O)Nc2ccc(S(=O)(=O)N3CCOCC3)cc2)c1,10,50*,-4,5,-25
CCOc1ccc(-c2nnc(N(CC)C(=O)C3CCC3)s2)cc1,-10,-5,-10,-2,-22
